The subject of test [1] is Rattus norvegicus. In words: Effective dose for PCA-induced 5-HT depletion was determined by oral administration. In kind it is functional. The essentials: (§1)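 Male Wiga Wistar rats (200 g, n=6 per condition) dosed sc or po (10 mL/kg). At 4 h, frontal cortex removed and extracted with perchloric acid/metabisulfite; 5-HT measured by HPLC-electrochemical detection against a standard curve with dihydroxybenzylamine internal standard. Effect scaled between pCA+vehicle and vehicle+vehicle controls; ED50 from sigmoidal fit.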

The subject of test [2] is Rattus norvegicus. Put plainly: Effective dose for PCA-induced 5-HT depletion was determined by subcutaneous administration. Format: functional. As to conditions: sc. The essentials:
as §1

The target in a further test is D(3) dopamine receptor (Homo sapiens, UniProt P35462). In words: Inhibition of [125I]-iodosulpiride binding to Dopamine receptor D3. The essentials:
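Radioligand competition using membranes from a cell line transfected with human D3 receptor, incubated under optimized conditions. Bound ligand read by scintillation proximity assay rather than filtration. Ki by Cheng-Prusoff.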

The target in test [3] is 5-hydroxytryptamine receptor 2A (Homo sapiens, UniProt P28223). In words: Inhibition of [125I]- R91150 binding to 5-hydroxytryptamine 2A receptor. In outline: (§2)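 Radioligand competition binding on membranes from cell lines carrying the human target, incubated with the labelled ligand under optimized conditions. Separation by filtration, except α1A and D3, which used scintillation proximity assay.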

Test [4] concerns the target T1, 5-hydroxytryptamine receptor 1A (Homo sapiens, UniProt P08908).
T1 sequence (P08908 whole entry): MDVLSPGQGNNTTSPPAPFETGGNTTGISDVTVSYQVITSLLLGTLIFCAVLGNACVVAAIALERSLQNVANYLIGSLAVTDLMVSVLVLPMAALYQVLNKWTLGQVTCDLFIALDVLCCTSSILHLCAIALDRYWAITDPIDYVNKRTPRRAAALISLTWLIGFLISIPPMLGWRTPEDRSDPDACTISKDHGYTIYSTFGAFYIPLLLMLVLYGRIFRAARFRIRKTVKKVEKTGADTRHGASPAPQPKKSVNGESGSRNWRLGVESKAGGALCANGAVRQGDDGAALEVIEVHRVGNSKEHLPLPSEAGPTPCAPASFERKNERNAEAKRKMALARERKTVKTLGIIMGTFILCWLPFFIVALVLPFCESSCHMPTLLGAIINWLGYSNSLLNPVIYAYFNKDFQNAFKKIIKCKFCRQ
Put plainly: Inhibition of [3H]8-OH-DPAT binding to 5-hydroxytryptamine 1A receptor. In outline: as §2

Test [5] has as its system Rattus norvegicus. In words: Effective dose for reversal of medetomidine-Induced loss of righting was determined by oral administration. In kind it is functional. The essentials: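 Oral pretreatment of overnight-fasted male Wistar rats (200-250 g), then medetomidine 0.10 mg/kg iv (reversal means no loss of righting) or pCA 5 mg/kg sc (excitation scored 0-3 over 15 min from 45 min after pCA; inhibition means score <2). Doses taken from a geometric series.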

In test [6] the target is T2, Sodium-dependent serotonin transporter (Homo sapiens, UniProt P31645). In words: Inhibition of [3H]- paroxetine binding to 5-HTT receptor, serotonin transporter. In outline: (§3)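 Human platelet membranes (50 µg protein) in 50 mM Tris-HCl pH 7.4 with 120 mM NaCl and 5 mM KCl. Competition against [3H]paroxetine (0.5 nM), 60 min at 25 °C. Nonspecific binding defined with imipramine (1 µM). Filtration over 0.1% PEI-presoaked GF/B, washed with incubation buffer. Sigmoidal fit of specific binding; Ki via Cheng-Prusoff.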

In test [7] the target is 5-hydroxytryptamine receptor 7 (Homo sapiens, UniProt P34969). In words: Inhibition of [3H]5-HT binding to 5-hydroxytryptamine 7 receptor. In outline:
as §2

Test [8] concerns Rattus norvegicus. Put plainly: Effective dose concentration for antagonism ofpCA-Induced excitation was determined by subcutaneous administration. Format: functional. Particulars: sc. In outline: (§4)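 Male Wistar rats (200-250 g), fasted overnight, given test compound or solvent sc before challenge. Loss of righting induced by medetomidine 0.10 mg/kg iv; reversal means no loss of righting. Excitation induced by pCA 5 mg/10 mL/kg sc and scored 0-3 over 15 min starting 45 min after pCA; inhibition means score <2.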

The target of test [9] is Norepinephrine transporter (Rattus norvegicus, UniProt Q9WTR4). In words: Inhibition of [3H]-nisoxetine binding to Norepinephrine transporter from rat cortex. In outline: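 Radioligand competition on rat cortex membranes, incubated under optimized conditions. Stopped by rapid filtration. Ki by Cheng-Prusoff.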
Test [10] has as its target T3, Alpha-2C adrenergic receptor (Homo sapiens, UniProt P18825).
T3 sequence (P18825 whole entry): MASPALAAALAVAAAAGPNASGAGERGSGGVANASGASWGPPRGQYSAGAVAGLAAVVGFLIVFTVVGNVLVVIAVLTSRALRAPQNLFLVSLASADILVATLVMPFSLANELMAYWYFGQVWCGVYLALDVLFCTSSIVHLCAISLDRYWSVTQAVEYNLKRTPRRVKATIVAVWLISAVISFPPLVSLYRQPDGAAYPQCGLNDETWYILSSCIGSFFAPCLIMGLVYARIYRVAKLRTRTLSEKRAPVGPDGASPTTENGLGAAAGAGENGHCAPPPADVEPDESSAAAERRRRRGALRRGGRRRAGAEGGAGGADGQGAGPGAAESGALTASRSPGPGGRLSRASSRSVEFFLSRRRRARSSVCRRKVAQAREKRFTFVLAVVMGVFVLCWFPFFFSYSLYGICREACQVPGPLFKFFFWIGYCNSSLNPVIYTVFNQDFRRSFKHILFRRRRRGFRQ
Put plainly: Binding affinity for alpha-2C-adrenergic receptor. The essentials:
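Human alpha2C receptor stably expressed in CHO cell membranes (5-10 µg protein) in 25 mM glycylglycine, pH 7.6. Competition against [3H]rauwolscine (1 nM), 30 min at 25 °C. Nonspecific binding defined with spiroxatrine (1 µM). Rapid filtration over GF/B, washed with ice-cold 50 mM Tris-HCl pH 8.0, scintillation counting. Sigmoidal curves fitted; Ki by Cheng-Prusoff.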

For test [11], the target named is T2, Sodium-dependent serotonin transporter. In words: Binding affinity for serotonin transporter. Format: functional, Rattus norvegicus. In outline: as §3
Test [12] relates to Rattus norvegicus. Put plainly: Effective dose for antagonism ofpCA-Induced excitation was determined by subcutaneous administration. Particulars: sc. In kind it is functional. In outline: as §4

The structures appear in SMILES notation. pKi: −log10 of the molar value.

Norepinephrine transporter, sequence (Q9WTR4 whole entry): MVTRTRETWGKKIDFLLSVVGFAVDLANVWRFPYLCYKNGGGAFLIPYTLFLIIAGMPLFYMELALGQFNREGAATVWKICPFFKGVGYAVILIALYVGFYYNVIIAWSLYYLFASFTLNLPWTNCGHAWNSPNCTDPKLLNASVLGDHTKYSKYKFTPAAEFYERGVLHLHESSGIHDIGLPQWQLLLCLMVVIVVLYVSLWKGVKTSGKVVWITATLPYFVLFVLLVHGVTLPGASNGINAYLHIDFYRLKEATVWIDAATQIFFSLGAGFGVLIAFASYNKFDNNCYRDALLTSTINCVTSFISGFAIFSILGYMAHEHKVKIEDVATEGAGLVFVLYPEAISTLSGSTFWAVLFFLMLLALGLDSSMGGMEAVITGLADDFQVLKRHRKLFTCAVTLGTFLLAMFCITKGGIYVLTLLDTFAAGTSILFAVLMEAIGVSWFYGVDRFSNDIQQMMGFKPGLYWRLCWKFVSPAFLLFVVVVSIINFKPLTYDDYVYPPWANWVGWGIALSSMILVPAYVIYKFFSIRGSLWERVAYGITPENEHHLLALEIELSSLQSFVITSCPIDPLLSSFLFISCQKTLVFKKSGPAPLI
5-hydroxytryptamine receptor 7, sequence (P34969 whole entry): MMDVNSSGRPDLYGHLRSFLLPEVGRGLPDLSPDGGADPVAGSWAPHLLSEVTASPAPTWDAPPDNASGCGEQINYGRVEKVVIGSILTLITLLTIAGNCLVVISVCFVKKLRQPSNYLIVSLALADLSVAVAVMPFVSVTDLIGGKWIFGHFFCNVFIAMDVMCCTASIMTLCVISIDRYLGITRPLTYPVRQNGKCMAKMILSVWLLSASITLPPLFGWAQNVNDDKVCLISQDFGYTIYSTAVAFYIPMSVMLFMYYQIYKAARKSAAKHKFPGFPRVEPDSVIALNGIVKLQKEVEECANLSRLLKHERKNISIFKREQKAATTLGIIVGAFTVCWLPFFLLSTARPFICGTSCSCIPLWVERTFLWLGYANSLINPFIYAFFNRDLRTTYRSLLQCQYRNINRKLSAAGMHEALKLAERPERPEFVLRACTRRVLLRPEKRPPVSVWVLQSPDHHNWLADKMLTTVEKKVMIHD
D(3) dopamine receptor, sequence (P35462 whole entry): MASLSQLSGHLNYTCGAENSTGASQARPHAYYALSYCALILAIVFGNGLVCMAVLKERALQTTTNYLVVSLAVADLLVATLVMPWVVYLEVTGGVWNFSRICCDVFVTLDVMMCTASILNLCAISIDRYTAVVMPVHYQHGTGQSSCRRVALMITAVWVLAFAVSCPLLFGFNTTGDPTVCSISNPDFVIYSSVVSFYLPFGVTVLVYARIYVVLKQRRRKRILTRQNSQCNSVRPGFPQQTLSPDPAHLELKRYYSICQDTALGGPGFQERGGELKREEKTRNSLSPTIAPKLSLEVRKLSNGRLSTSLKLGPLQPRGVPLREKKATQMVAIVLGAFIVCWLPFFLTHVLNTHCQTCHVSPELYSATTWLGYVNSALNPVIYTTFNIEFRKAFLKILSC
5-hydroxytryptamine receptor 2A, sequence (P28223 whole entry): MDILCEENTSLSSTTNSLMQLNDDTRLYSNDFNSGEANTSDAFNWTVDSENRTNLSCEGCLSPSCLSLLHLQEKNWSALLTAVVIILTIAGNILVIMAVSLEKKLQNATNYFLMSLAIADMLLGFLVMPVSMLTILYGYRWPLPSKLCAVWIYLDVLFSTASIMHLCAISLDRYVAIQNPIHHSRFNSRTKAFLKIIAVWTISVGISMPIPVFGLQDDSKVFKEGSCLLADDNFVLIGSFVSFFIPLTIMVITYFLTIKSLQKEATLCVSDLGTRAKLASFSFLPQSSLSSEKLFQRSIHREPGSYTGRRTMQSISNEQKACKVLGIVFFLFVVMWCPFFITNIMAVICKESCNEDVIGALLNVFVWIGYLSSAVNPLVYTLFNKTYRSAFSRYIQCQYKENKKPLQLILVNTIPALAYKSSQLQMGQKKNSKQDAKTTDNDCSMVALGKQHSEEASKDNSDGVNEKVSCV
T2 sequence (P31645 whole entry): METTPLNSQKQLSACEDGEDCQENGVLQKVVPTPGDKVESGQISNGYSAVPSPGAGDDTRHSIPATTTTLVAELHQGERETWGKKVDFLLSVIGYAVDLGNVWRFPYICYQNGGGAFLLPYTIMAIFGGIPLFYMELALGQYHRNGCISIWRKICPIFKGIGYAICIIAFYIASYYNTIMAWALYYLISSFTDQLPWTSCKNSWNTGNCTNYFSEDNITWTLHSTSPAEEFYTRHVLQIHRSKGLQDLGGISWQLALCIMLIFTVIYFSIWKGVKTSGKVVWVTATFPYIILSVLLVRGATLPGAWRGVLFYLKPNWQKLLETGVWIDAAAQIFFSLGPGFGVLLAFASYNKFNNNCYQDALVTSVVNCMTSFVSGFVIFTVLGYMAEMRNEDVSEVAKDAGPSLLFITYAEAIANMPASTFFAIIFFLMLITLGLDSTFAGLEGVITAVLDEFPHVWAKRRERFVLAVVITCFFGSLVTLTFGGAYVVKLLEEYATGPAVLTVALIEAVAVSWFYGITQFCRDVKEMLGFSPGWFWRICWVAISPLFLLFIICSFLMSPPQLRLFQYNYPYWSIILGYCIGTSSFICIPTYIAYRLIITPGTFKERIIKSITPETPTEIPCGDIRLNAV

The term ED50 denotes the midpoint of the dose-response relation. As usually defined, the pKi is the negative decadic logarithm of the Ki, by convention in mol/L. Low readings indicate a large Ki, high ones a small Ki. On to `COc1cc2c(cc1OC)C1=NO[C@@H](CN3CCN(C/C=C/c4ccccc4)CC3)[C@@H]1CO2`, for which the ED50 turned out to be 1.1 mg/kg in the test with Rattus norvegicus [1], 0.17 mg/kg with Rattus norvegicus [2], 1.3 mg/kg in the test on Rattus norvegicus [5] and 0.39 mg/kg in the test on Rattus norvegicus [8]. In addition, the pKi at D(3) dopamine receptor was 6.57; in test [3] it was under 6.00; in test [4], under 6.00; in [6], 8.92; in test [7], under 6.00; in test [9] it was 6.88.

As for `COc1cc2c(cc1OC)C1=NO[C@@H](CN3CCN(C/C=C(\C)c4ccccc4)CC3)[C@@H]1CO2`, the ED50 is 3.5 mg/kg in the test with Rattus norvegicus [1], 0.24 mg/kg in the test on Rattus norvegicus [2] and 0.5 mg/kg in the test with Rattus norvegicus [8]. Besides, the pKi is 9.22 in test [10]; 6.21 at D(3) dopamine receptor; under 6.00 in test [3]; under 6.00 in test [4]; under 6.00 in test [7]; 8.00 in test [11]. The pKi in test [9] is 6.66.

As to `COc1cc2c(cc1OC)C1=NO[C@@H](CN3CCN(C/C(C)=C/c4ccccc4)CC3)[C@@H]1CO2`, the ED50 in the test with Rattus norvegicus [1] was found to be 3.8 mg/kg; in the test with Rattus norvegicus [2], 0.33 mg/kg; in the test with Rattus norvegicus [5], 0.63 mg/kg. In addition, the negative logarithm of the Ki (pKi) at D(3) dopamine receptor was 6.36; in test [3], under 6.00; in test [4], 6.32; in [7], under 6.00; in [9], 6.75.

For the compound `COc1cc2c(cc1OC)C1=NO[C@@H](CN3CCN(Cc4ccc5ccccc5c4)CC3)[C@@H]1CO2`, the ED50 in the test on Rattus norvegicus [1] is 2.6 mg/kg; in the test on Rattus norvegicus [2], 0.25 mg/kg; in the test with Rattus norvegicus [12], 0.08 mg/kg; in the test with Rattus norvegicus [8], 0.08 mg/kg. Also, the pKi in [10] was 8.51; at D(3) dopamine receptor it was 6.97; in test [3], under 6.00; in test [4], under 6.00; in test [6], 8.77; in test [7], under 6.00. Further, the pKi in [11] was 8.77; in test [9], 7.48.
